High-throughput results (PubChem BioAssay)
This is a sample that favours compounds with a hit; in the whole collection about 2.3% have one here.
TRPC6 act – mouse TRPC6 channel activation | 310,000 tested, 0.13% active | Q61143 | HEK293-TRPC6 membrane potential dye fluorescence; stronger effect = higher value | B-score at 10 µM;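 active = B-score of the integrated fluorescence ratio above library mean plus 3 SD, and starting fluorescence ratio within library mean plus 5 SD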;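 note: higher score means more depolarization so channel activation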
TRPC4 act – TRPC4 (mouse) channel activation | Q9QUQ5 | HEK293 TRPC4beta/mu-opioid, Fluo4 calcium fluorescence; stronger effect = higher value | B-score at 10 µM | 310,000 tested, 0.49% active;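 active = B-score above 5 SD of library B-scores, and initial fluorescence ratio not above library mean plus 5 SD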;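 note: positive B-score marks a calcium rise read as TRPC4 activation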
Target sequence (Q9QUQ5 whole entry, looked up): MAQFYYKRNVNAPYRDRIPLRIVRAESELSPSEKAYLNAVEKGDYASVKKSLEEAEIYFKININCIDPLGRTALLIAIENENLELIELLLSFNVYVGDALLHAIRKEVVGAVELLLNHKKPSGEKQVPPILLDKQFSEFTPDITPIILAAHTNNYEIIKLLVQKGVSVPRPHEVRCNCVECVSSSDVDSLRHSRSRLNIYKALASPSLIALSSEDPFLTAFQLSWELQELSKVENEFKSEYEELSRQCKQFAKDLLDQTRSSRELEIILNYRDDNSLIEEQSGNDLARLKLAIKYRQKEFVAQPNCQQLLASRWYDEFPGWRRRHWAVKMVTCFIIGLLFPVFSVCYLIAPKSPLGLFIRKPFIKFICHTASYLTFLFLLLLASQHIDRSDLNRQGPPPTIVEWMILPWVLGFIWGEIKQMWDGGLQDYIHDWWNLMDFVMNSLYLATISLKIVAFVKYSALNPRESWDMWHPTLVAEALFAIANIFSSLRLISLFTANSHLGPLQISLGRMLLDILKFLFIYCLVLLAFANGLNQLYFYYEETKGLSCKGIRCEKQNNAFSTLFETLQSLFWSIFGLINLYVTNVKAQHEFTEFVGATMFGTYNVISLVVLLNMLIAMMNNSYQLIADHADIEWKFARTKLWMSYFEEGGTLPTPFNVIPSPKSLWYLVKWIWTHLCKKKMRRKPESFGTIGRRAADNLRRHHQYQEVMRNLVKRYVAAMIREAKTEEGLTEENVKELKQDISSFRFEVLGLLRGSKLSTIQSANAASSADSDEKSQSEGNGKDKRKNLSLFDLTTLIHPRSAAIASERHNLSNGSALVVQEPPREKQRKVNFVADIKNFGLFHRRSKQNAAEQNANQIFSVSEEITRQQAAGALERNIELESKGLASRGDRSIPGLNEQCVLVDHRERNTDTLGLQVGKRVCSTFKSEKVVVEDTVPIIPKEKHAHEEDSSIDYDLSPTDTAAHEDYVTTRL
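Material: TRPC4beta and mu-opioid receptor HEK293 stable cells | Incubation: 45 min room-temperature Fluo4 loading, 110 s read | Detection: Kinetic Fluo4 calcium fluorescence | Measure: Integrated baseline-normalised fluorescence ratio, converted to per-well B score | Benchmarks: Low control buffer alone, high control maximal DAMGO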
TRPC4 inh – inhibitors of mouse TRPC4 channel. B-score at 10 µM. 300,000 tested, 0.39% active. Q9QUQ5. AID 2247. HEK293 TRPC4beta/mu-opioid, DAMGO-evoked Fluo4 calcium flux; stronger effect = lower value;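 active = B-score over 3 SD under the library average, no early fluorescence shift, positive overall ratio signal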
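Assay system: TRPC4beta/mu-opioid receptor HEK293 cell line; compound dosing: single concentration per test compound; detection: Fluo4 Ca2+ flux fluorescence; evaluation: per-well B score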
TRPC6 inh – blocks the mouse TRPC6 cation channel; Q61143; HEK293-TRPC6, membrane potential dye, ACh-evoked depolarization; stronger effect = lower value; B-score at 10 µM; 310,000 tested, 1.1% active; AID 2553;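 active = B-score under library mean minus 3 SD, initial fluorescence not abnormally high, positive integrated signal ratio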;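 note: B-score derived from integrated fluorescence ratio over the kinetic read; more negative B-score means stronger inhibition of depolarization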
TRPC4 potent – TRPC4 (mouse) allosteric potentiation. Q9QUQ5. HEK293 TRPC4beta/mu-opioid, DAMGO EC20, Fluo-4 Ca2+ flux; stronger effect = higher value. B-score at 10 µM. 310,000 tested, 0.42% active. AID 2227;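 active = B-score of calcium response area above 5 SD of library B-scores, with initial fluorescence ratio within 5 SD of library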;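 note: B-score of integrated fluorescence ratio over time as area under calcium response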
TRPC4 spec 2 – second check of whether TRPC6 inhibitors also affect mouse TRPC4; 920 tested, 42% active; inhibition, % at 10 µM; HEK293 TRPC4/MOR, membrane potential dye fluorescence; channel activated by saturating DAMGO dose; shares compounds with TRPC6 inh;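 active = compounds whose fluorescence signal differed from control wells by over 3 SD, either direction, in both duplicate plates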
TRPC4 spec – selectivity of TRPC6 inhibitors: effect on mouse TRPC4; shares compounds with TRPC6 inh; activity change, negative = inhibition, % at 10 µM; HEK293 TRPC4/mu-opioid, membrane potential fluorescence; 920 tested, 61% active;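 active = rise or fall in signal beyond 3 SD of buffer-only wells in both replicate plates, either sign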;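 note: integrated kinetic ratio of fluorescence range over baseline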
HEK293 MPD ctr 2-1 – second check of TRPC6 inhibitor effects in parental HEK293 cells; parental HEK293 membrane potential dye fluorescence; maximal acetylcholine challenge after compound addition; signal change vs control, % at 10 µM; AID 2779; 920 tested, 31% active; shares compounds with TRPC6 inh;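 active = membrane potential signal moving either way by over 3 SD of the maximum-effect control, in both duplicate plates, meaning non-specific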
HEK293 MPD ctr-1 – parental HEK293 nonspecific activity of TRPC6 inhibitors; membrane potential signal change, % at 10 µM; AID 2780; 920 tested, 60% active; parental HEK293 membrane potential dye fluorescence; shares compounds with TRPC6 inh;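 active = membrane potential signal shifting up or down by more than 3 SD of buffer-only wells, on both duplicate plates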
HEK293 MPD ctr-2 – counter-screen for TRPC6 modulators: effect in parental HEK293 cells; AID 488924; membrane potential signal change, % at 10 µM; membrane potential dye fluorescence; 2,400 tested, 51% active; shares compounds with TRPC6 inh;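 active = membrane potential signal moves up or down beyond 5 SD from buffer-only wells, on both duplicate plates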
HEK293 MPD ctr 2-2 – second check of TRPC6 modulator effects in parental HEK293 cells; 2,400 tested, 14% active; inhibition, % at 10 µM; shares compounds with TRPC6 inh; membrane potential dye fluorescence; after compound, maximal acetylcholine stimulation; AID 488926;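 active = membrane potential signal drops by more than 5 SD from the mean control signal, in both duplicate plates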;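 note: plate controls were acetylcholine ECmax control wells for no effect and buffer only wells for full effect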
TRPC4 ctr mod – selectivity of TRPC6 modulators against mouse TRPC4 | 2,400 tested, 69% active | AID 488927 | HEK293 TRPC4/mu-opioid, membrane potential fluorescence | percent change from control (negative = decrease, positive = increase), % at 10 µM | shares compounds with TRPC6 inh;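 active = membrane potential signal moved up or down beyond 5 SD of buffer control wells, in both duplicate plates, actives on both sides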;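 note: plate controls were assay buffer wells for no effect and DAMGO maximal-effect wells for full effect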
TRPC4 ctr inh 2 – second check of whether TRPC6 modulators also affect mouse TRPC4; shares compounds with TRPC6 inh; HEK293 TRPC4/mu-opioid, membrane potential dye fluorescence; stimulated with maximal-effect DAMGO; inhibition, % at 10 µM; 2,400 tested, 55% active;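 active = drop in membrane potential signal beyond 5 SD of the control wells in both duplicate plates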;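 note: TRPC4 counter screen for TRPC6 hits run under conditions tuned for TRPC6 not TRPC4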
TRPC6 inh conf – mouse TRPC6 inhibitor confirmation; shares compounds with TRPC6 inh; HEK293-TRPC6, membrane potential dye, ACh-evoked depolarization; inhibition, % at 10 µM; 3,300 tested, 43% active; AID 488960;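 active = fluorescence ratio falls more than 5 SD below the full-stimulation control mean, in both duplicate runs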;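 note: integrated fluorescence ratio of peak minus minimum over baseline after agonist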
TRPC6 act confirm – mouse TRPC6 activator confirmation; AID 488961; activation, % at 10 µM; shares compounds with TRPC6 inh; 2,800 tested, 11% active; HEK293-TRPC6 membrane potential dye fluorescence, FDSS;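 active = ratio signal rise beyond 5 SD above unstimulated control wells' mean, seen in both duplicate runs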;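 note: plate controls were buffer EC0 wells for no effect and acetylcholine ECmax response for full effect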
Numbers without * were called inactive; i = inactive; nt = no result given; ! = not active in a repeat.

SMILES	TRPC6 act	TRPC4 act	TRPC4 inh	TRPC6 inh	TRPC4 potent	HEK293 MPD ctr-2	HEK293 MPD ctr 2-2	TRPC4 ctr mod	TRPC4 ctr inh 2	TRPC6 inh conf	TRPC6 act confirm	others
C/C(N)=C(/C#N)C(=O)COC(=O)c1ccccc1Cc1ccccc1	i	i	i	-8.26*	i	nt	nt	nt	nt	i	i	TRPC4 spec 2=i;TRPC4 spec=-11.1%*;HEK293 MPD ctr 2-1=i;HEK293 MPD ctr-1=i
Cc1ccc(-n2nc3c(c2NC(=O)C(C)C)CS(=O)(=O)C3)cc1	i	i	i	-5.53*	i	i	i	21.0%*	i	i	nt
CC(C)c1ccc(OCc2nnc(SCC(=O)N3CCCCC3)o2)cc1	i	i	i	i	i	nt	nt	nt	nt	nt	nt
CCC1=[N+](C)c2cccc3cccc(c23)N1C	i	i	i	-5.98*	i	-343.5%*	i	-52.5%*	47.0%*	42.5%*	i
COc1ccc(N=c2cc(-c3ccc(OC)cc3)oc3ccccc23)cc1	i	i	i	-5.54*	i	-109.0%*	i	-25.5%*	52.0%*	38.0%*	i
Nc1ccc(C(=O)OCC(=O)NC(=O)c2ccccc2)cc1[N+](=O)[O-]	i	i	i	i	i	nt	nt	nt	nt	nt	nt
CC12CCC(C(=O)Nc3c(Cl)cccc3Cl)(C(Br)C1=O)C2(C)C (stereo not drawn)	i	i	i	-6.21*	i	i	i	i	i	i	i
C=C(C)Cc1c(C)c(C#N)c2nc3ccccc3n2c1NCCCN(C)C	i	i	i	-7.25*	i	nt	nt	nt	nt	i	i	TRPC4 spec 2=48.5%*;TRPC4 spec=-16.1%*;HEK293 MPD ctr 2-1=i;HEK293 MPD ctr-1=-353.5%*
c1cncc(CNc2nc(-c3cccnc3)nc3ccccc23)c1	i	i	i	i	i	nt	nt	nt	nt	nt	nt
CCOC(=O)N1CCN(C(=O)c2cc3cc(Cl)ccc3[nH]2)CC1	i	i	i	-6.07*	i	i	i	i	i	i	i
CS(=O)(=O)N(CC(=O)NCc1ccccc1Cl)C1CCCCC1	i	i	i	-6.54*	i	133.5%*	i	22.5%*	i	i	nt
COc1ccc(C)cc1NC(=O)C(NCC(O)c1ccccc1)c1ccccc1 (stereo not drawn)	i	i	i	i	i	nt	nt	nt	nt	nt	nt
Cc1cc(C)cc(N(C(=O)Cc2cccs2)C(C(=O)NC2CCCCC2)c2ccccn2)c1 (stereo not drawn)	i	i	i	i	i	nt	nt	nt	nt	nt	nt
Cc1cccc(NC(=S)NC2CC3CCCC(C2)N3Cc2cccs2)c1 (stereo not drawn)	i	i	i	-6.95*	i	nt	nt	nt	nt	i	i	TRPC4 spec 2=i;TRPC4 spec=i;HEK293 MPD ctr 2-1=i;HEK293 MPD ctr-1=-0.4%*
CN(C)CCNc1c2c(c(C#N)c3nc4ccccc4n13)CCCC2	i	i	i	-11.2*	i	nt	nt	nt	nt	72.6%*	i	TRPC4 spec 2=59.5%*;TRPC4 spec=-28.1%*;HEK293 MPD ctr 2-1=48.0%*;HEK293 MPD ctr-1=-383.5%*
C=CCc1c(C)c(C#N)c2nc3ccccc3n2c1NCCN(C)C	i	i	i	-5.44*	i	-116.5%*	i	-24.0%*	51.5%*	53.5%*	i
NS(=O)(=O)c1ccc(CCNC(=O)c2ccc(OCC3CCCO3)cc2)cc1 (stereo not drawn)	i	i	i	i	i	nt	nt	nt	nt	nt	nt
O=C(COC(=O)c1cc[n+]([O-])cc1)Nc1ccc(Cl)cc1[N+](=O)[O-]	i	i	i	-5.99*	i	-168.0%*	i	-36.5%*	i	i	i
CCOc1ccc2nc(C)cc(Nc3ccc(N4CCOCC4)cc3)c2c1	i	i	i	i	i	nt	nt	nt	nt	nt	nt
CNCC(O)COc1cccc(OC)c1 (stereo not drawn)	i	i	i	i	i	nt	nt	nt	nt	nt	nt
c1ccc(Cn2nnc3ccccc32)cc1	i	i	i	i	i	nt	nt	nt	nt	nt	nt
CC(C)CC(OC(=O)c1nsc(Cl)c1Cl)C(=O)NC1CCCC1 (stereo not drawn)	i	i	i	i	i	nt	nt	nt	nt	nt	nt
CN(C)c1cc[n+](Cc2c(Cl)cccc2Cl)cc1	i	i	i	i	i	nt	nt	nt	nt	nt	nt
O=C(CCOc1ccccc1)Nc1ccnn1C1CCN(Cc2ccc(F)cc2)CC1	i	i	i	i	i	nt	nt	nt	nt	nt	nt
CCN(CC)CC(O)Cn1c(-c2cccc(Cl)c2)nc2cc(C)c(C)cc21 (stereo not drawn)	i	i	i	-6.51*	i	i	i	i	74.0%*	63.0%*	i
SMILES	TRPC6 act	TRPC4 act	TRPC4 inh	TRPC6 inh	TRPC4 potent	HEK293 MPD ctr-2	HEK293 MPD ctr 2-2	TRPC4 ctr mod	TRPC4 ctr inh 2	TRPC6 inh conf	TRPC6 act confirm	others
CNc1[nH]c(=O)[nH]c(=O)c1N=Nc1cc(Cl)ccc1Cl	i	i	i	i	i	nt	nt	nt	nt	nt	nt
O=C(CC1C(=O)NCCN1C(=O)Nc1ccc(C(F)(F)F)cc1)Nc1ccc(F)cc1 (stereo not drawn)	i	i	i	-5.05*	i	-106.0%*	i	-18.0%*	45.0%*	i	i
COCCCn1cnnc1SCc1nc2sc(C(C)=O)c(C)c2c(=O)[nH]1	i	i	i	i	i	nt	nt	nt	nt	nt	nt
COc1ccc(C2(c3ccc(OC)cc3)NC(=O)N(CC(=O)NCC(F)(F)F)C2=O)cc1	i	i	i	i	i	nt	nt	nt	nt	nt	nt
COc1ccccc1C1CCN(Cc2ccc(Cl)c(Cl)c2)CC1	i	i	i	i	i	nt	nt	nt	nt	nt	nt
O=[N+]([O-])c1cccc(C(=Nc2cccc(Cl)c2)NO)c1	i	i	i	-8.79*	i	nt	nt	nt	nt	i	i	TRPC4 spec 2=i;TRPC4 spec=i;HEK293 MPD ctr 2-1=i;HEK293 MPD ctr-1=i
